Assay results collected from several papers.
Each line is one published result; the experiments were not run side by side.
Target: Adenosine receptor A2a (ADORA2A, Homo sapiens, UniProt P29274)

CCN(CC)CCCC[C@H](NC(=O)[C@H](CC(C)C)NC(=O)[C@H](C)NC(=O)[C@H](Cc1ccccc1)NC(=O)c1ccc(C(C)(C)C)cc1)C(=O)N[C@@H](CO)C(=O)OC — remaining binding (ligand displacement; radioligand; 10 µM): 102%
CC(C)N1CCC[C@H]1CNC(=O)c1cn(C2CCCC2)c(=O)c2c1c1ccccc1n2C — inhibition (ligand displacement; radioligand; 10 µM): 6%
OC[C@@]12C[C@@H]1[C@@H](n1cnc3c(NC(C4CCCC4)C4CCCC4)nc(Cl)nc31)[C@H](O)[C@@H]2O — inhibition (ligand displacement; radioligand; 10 µM): 24%
O=C(Nc1cccnn1)N1CCN([C@@H]2CCOc3cc(C(F)(F)F)ccc32)CC1 — inhibition (ligand displacement; 20 µM): 15%
COc1ccc(S(=O)(=O)N2CCCCC2)cc1C — inhibition (ligand displacement; radioligand; 10 µM): < 30%
CC(C)Cn1cnc2c(N)nc3ccccc3c21 — inhibition (ligand displacement; radioligand; 10 µM): 89%
O=c1ccc2ccccc2o1 — inhibition (ligand displacement; radioligand; 10 µM): -4.26%
C[C@H](C(=O)N[C@H]1COc2ccccc2[C@@H]1S(C)(=O)=O)c1ccc(F)cc1 — inhibition (cell-free assay; 10 µM): 1%
Nc1ncc(-c2nc(N3CCOCC3)nc(N3CCOCC3)n2)c(C(F)F)n1 — remaining signal (cell-free assay; radioligand; 10 µM): 93.3%
OC[C@@]12C[C@@H]1[C@@H](n1cnc3c(NC(C4CCCC4)C4CCCC4)nc(Cl)cc31)[C@H](O)[C@@H]2O — inhibition (ligand displacement; radioligand; 10 µM): -12%
COCc1c(-c2cc3cc(C)cc(OC)c3s2)c2c(N)ncnn2c1CN1CCNC(=O)C1 — inhibition (ligand displacement; radioligand; 10 µM): 7%
c1ccc(C(NCCNC(c2ccccc2)c2ccccc2)c2ccccc2)cc1 — inhibition (cell-free assay; 10 µM): 12%
Clc1ccc2c(C3CCN(CCc4c[nH]c5ccccc45)CC3)c[nH]c2c1 — inhibition (ligand displacement; radioligand; 10 µM): -12%
